Reference: publication PMC9514064 (Protein Science : A Publication of the Protein Society, 2022)
Values joined by “and” are separate entries in the source; they are usually repeats but may differ in a detail not shown here. Equal entries are not always repeated. Where two headings read alike, the source gives them in different places.

What was measured:
Bha TRAP12 [1] = target: T1, Bha TRAP12 (Halalkalibacterium halodurans, UniProt Q9KCC6); format: binding, B. halodurans
T1 sequence (Q9KCC6 1-76): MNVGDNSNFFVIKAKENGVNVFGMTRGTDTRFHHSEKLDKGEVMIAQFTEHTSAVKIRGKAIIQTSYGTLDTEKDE
How it was run: (§1)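 Apo protein dialysed into 400 mM ammonium acetate, adjusted to pH 8 with NH₄OH. Samples of 6.0–7.4 μM protein with 0–140 μM Trp were prepared fresh in parallel. Native MS on an Orbitrap UHMR at ~25°C, each point in triplicate with different emitters. Abundances of the 0–12-bound states came from peak areas, with protein concentration corrected by a quadratic independent-sites fit. A 12-site NN model was fit globally by Powell minimisation; uncertainties are SD of three repeats.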

Bst TRAP12 ∆71 = target: T2, Bst TRAP12 ∆71 (Geobacillus stearothermophilus, UniProt Q9X6J6); format: binding, B. stearothermophilus
T2 sequence (Q9X6J6 1-69 limits assumed): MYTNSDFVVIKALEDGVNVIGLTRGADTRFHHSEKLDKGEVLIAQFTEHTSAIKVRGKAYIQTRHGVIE
How it was run: as §1

Bst TRAP11 = target: T3, Bst TRAP11 (Geobacillus stearothermophilus, UniProt Q9X6J6); format: binding, B. stearothermophilus
T3 sequence (Q9X6J6 1-74): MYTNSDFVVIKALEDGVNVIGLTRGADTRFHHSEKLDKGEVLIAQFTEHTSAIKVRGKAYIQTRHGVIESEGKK
How it was run: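 Apo 11-mer protein dialysed into 400 mM ammonium acetate. Samples of 6.0–7.4 μM protein with 0–140 μM Trp (serial dilutions) were prepared fresh in parallel. Native MS on an Orbitrap UHMR at ~25°C. Relative abundances of Trp-bound states came from integrated peak areas, with binding-site concentration corrected by a quadratic independent-sites fit. Populations were fit globally to a nearest-neighbour model (ΔG₀, ΔGα) by Powell minimisation.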

Bha TRAP12 [2] = target: T1, Bha TRAP12; assay: Isothermal titration calorimetry, Trp into TRAP; format: binding, B. halodurans; conditions: ITC 25°C, two-sites model
How it was run: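 Tag-free protein (C-terminal ENLYFQ left after TEV cleavage), expressed in E. coli BL21(DE3), made Trp-free by Gdn-HCl denaturation, RP-HPLC, refolding and SEC, then dialysed into buffer A (100 mM NaCl, 50 mM NaPO₄, pH 8.0). 293 μM Trp (in dialysate) titrated into 23 μM protomers, 25°C, 307 rpm. Integrated heats fit to a two-sites model; oligomer concentration corrected via fitted n; 200-sample bootstrap confidence intervals.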

[3] = 1/(αK 0), NN model, dissociation constant for sites with one bound neighbor, ~25°C
[4] = 1/K 0, NN model, dissociation constant for isolated sites, ~25°C
[5] = NN model, sites with 1 occupied neighbor, ~25°C
[6] = NN model, sites with no occupied neighbors, room temperature ~25°C, 400 mM ammonium acetate

SMILES: N[C@@H](Cc1c[nH]c2ccccc12)C(=O)O [Trp, tryptophan]
- Kd (Bha TRAP12 [1]; [3]): 2.8 ± 0.8 µM
- Kd (Bha TRAP12 [1]; [4]): 720 ± 140 µM
- Cooperativity factor α (Bha TRAP12 [1]; NN model, K N1/K 0, fold increase in affinity with one occupied neighbor): 256 and 256 ± 87
- ΔG 0 + ΔG α (Bha TRAP12 [1]; [5]): -7.6 ± 0.2 kcal/mol
- ΔG 0 (Bha TRAP12 [1]; [6]): -4.3 ± 0.1 kcal/mol
- Kd (Bst TRAP12 ∆71; [3]): 7.8 ± 1.2 µM
- Kd (Bst TRAP12 ∆71; [4]): 217 ± 13 µM
- Cooperativity factor α (Bst TRAP12 ∆71; NN model, K N1/K 0): 28 and 28 ± 5
- ΔG 0 + ΔG α (Bst TRAP12 ∆71; [5]): -7.0 ± 0.1 kcal/mol
- ΔG 0 (Bst TRAP12 ∆71; [6]): -5.00 ± 0.03 kcal/mol
- Kd (Bst TRAP11; [3]): 4.4 ± 1.9 µM
- Kd (Bst TRAP11; [4]): 36 ± 12 µM
- Cooperativity factor α (Bst TRAP11; NN model, K N1/K 0): 8 and 8 ± 5
- coupling energy ΔG α (Bst TRAP11; NN model, between adjacent sites): −1.2 ± 0.3 kcal mol^−1 interaction^−1
- ΔG 0 + ΔG α (Bst TRAP11; [5]): -7.3 ± 0.3 kcal/mol
- ΔG 0 (Bst TRAP11; [6]): -6.1 ± 0.2 kcal/mol
- n (fitted binding sites), Site 1 (Bha TRAP12 [2]; buffer A): ≈ 1
- n (fitted binding sites), Site 2 (Bha TRAP12 [2]; buffer A): ~ 11
- Kd (Bha TRAP12 [2]; Kd,1 (Site 1), first Trp): 1800 ± 300 nM
